# Compounds with a hit are over-represented: about 1.3% of the library has one in this group of screens.
# Casp6 inh = human caspase-6 inhibitors, primary screen, biochemical, VEID-R110 fluorescence, single point, set 2. purified caspase-6, Z-VEID-R110 cleavage fluorescence. P55212. inhibition, % at 12.5 µM. AID 686996, 2013. hit rate 0.53% among 350,000;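 active = mean inhibition across replicates at least about 35%, with every replicate also reaching that limit, limit read from the data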
# Target sequence (P55212 24-179 limits assumed): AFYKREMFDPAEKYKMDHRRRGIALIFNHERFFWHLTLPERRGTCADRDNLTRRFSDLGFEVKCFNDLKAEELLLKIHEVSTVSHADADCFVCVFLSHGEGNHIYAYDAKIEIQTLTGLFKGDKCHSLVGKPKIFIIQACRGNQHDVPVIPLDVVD
# Target sequence (P55212 194-293 limits assumed): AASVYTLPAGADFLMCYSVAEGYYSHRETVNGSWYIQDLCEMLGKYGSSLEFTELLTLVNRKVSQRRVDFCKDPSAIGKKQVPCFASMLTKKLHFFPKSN
# TDP2 absorb = human TDP2 enzyme inhibitors, primary screen, biochemical, epi absorbance, recombinant enzyme; T5PNP hydrolysis, p-nitrophenol absorbance 415 nm; hit rate 0.34% among 370,000; inhibition, % at 12.8 µM;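 active = inhibition above the mean of all tested compounds plus 3 SD, set per campaign, cut at about 25% in these data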
#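 Evaluation: % inhibition relative to enzyme-containing and enzyme-free wells. Material: recombinant human TDP2. Benchmarks: enzyme-free and DMSO wells. Timing: enzyme reaction with compound for 2 h at 37 °C. Compound dosing: 12.8 µM only. Measured by: p-Nitrophenol epi absorbance. Reagent: T5PNP substrate at 5 mM, a TopII-DNA adduct mimic. Replication: single well per compound.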
# LEDGF integ inh = blockers of LEDGF/p75-dependent integrase strand transfer – biochemical, TR-FRET, high throughput, primary screen | HIV-1 integrase (with human LEDGF/p75) | TR-FRET IN-LEDGF/p75 DNA integration, Eu/Cy5 | inhibition, % at 3.7 µM | hit rate 0.64% among 370,000;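 active = inhibition above the screen-wide mean plus 3 SD, cut at about 13% in these data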;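 note: signal is the Cy5 over europium emission ratio at 671 and 618 nm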
# ARFGAP1 inhibitor = inhibitors of rat ARFGAP1 GAP activity, primary screen, biochemical, fluorescence polarization, GDP tracer. ADP-ribosylation factor GTPase-activating protein 1 (Rattus norvegicus), Q62848. Arfgap1-stimulated ARF1 GTP hydrolysis, GDP FP detection. inhibition, % at 16.5 µM. hit rate 0.26% among 360,000;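 active = inhibition above a per-plate limit, mean inhibition of low control wells plus 3 SD, cut at about 25% in these data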
#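 system = rat Arfgap1 catalytic domain, aa 1-136 | technique = FP, GDP Alexa 633 tracer displaced from anti-GDP antibody, 620/688 nm | compound = one concentration, 16.5 µM, DMSO 1.26% | medium = HEPES-based buffer, pH 7.5 | timing = compound-enzyme preincubation 20 min, reaction 120 min, detection 60 min, 25 °C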
# ASAP1 inh = inhibitors of human ASAP1 ArfGAP activity, primary screen, biochemical, fluorescence polarization. Arf-GAP with SH3 domain, ANK repeat and PH domain-containing protein 1 (Homo sapiens), …. ASAP1-stimulated ARF1 GTP hydrolysis, GDP FP detection. inhibition, % at 16.5 µM. hit rate 0.19% among 360,000
# ASAP1 GAP conf = ASAP1 GAP activity inhibitors, confirmation, biochemical, fluorescence polarization, human, triplicate | shares compounds with ASAP1 inh | ASAP1-stimulated Arf1 GTPase, GDP fluorescence polarization | inhibition, % at 16.5 µM | hit rate 37% among 620;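 active = mean inhibition over triplicates exceeds the hit threshold derived for the earlier primary screening run, cut at about 25% in these data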
# ARFGAP1 inh conf = ARFGAP1 inhibitor hit confirmation, biochemical, fluorescence polarization, triplicate. hit rate 30% among 890. ARFGAP1-stimulated ARF1 GTP hydrolysis, GDP tracer FP. shares compounds with ARFGAP1 inhibitor. inhibition, % at 16.5 µM;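 active = average inhibition over triplicates above the hit cutoff set in the earlier primary screen, cut at about 25% in these data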
# Target sequence (Q62848 whole entry, looked up): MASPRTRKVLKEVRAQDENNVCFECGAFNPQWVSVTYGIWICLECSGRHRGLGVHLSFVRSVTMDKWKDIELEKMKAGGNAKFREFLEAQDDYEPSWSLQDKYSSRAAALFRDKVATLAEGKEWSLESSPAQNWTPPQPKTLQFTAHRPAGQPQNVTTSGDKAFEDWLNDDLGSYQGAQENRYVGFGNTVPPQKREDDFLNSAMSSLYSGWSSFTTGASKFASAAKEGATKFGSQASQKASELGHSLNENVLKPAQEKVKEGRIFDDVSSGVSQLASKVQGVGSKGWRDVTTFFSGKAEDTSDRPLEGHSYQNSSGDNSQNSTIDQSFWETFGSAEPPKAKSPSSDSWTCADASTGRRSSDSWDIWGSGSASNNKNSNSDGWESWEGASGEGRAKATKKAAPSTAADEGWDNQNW
# CASP1 counter = human caspase-1 inhibitors, dose response, selectivity assay for caspase-6 inhibitor project, biochemical, Z-YVAD-R110 fluorescence, cherry-pick, set 2; shares compounds with Casp6 inh; purified caspase-1, Z-YVAD-R110 cleavage fluorescence; activity change, negative = inhibition, % at 35 µM; 100 tested, under 10 active;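 active = compounds lowering fluorescence whose fitted half-maximal concentration is no more than twice their top tested dose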
# TDP2 confirm = human TDP2 enzyme inhibitors, retest, confirmation, biochemical, epi absorbance, recombinant enzyme; shares compounds with TDP2 absorb; absorbance read-out; inhibition, % at 12.8 µM; hit rate 22% among 1,100
# IN multimer up = HIV-1 IN multimer formation enhancers, counter-screen for LEDGF/p75 integration inhibitor project, biochemical, TR-FRET; shares compounds with LEDGF integ inh; TR-FRET HIV-1 integrase multimerization; activation, % at 7.7 µM; hit rate 17% among 2,000; in the data active = activation above about 8.9%
# TRFRET interf = TR-FRET optical interference artefacts, confirmation, artefact control for LEDGF/p75-dependent integration inhibitor project, biochemical, HIV-1 IN multimerization. shares compounds with LEDGF integ inh. TR-FRET optical interference counterscreen. inhibition, % at 7.7 µM. 2,000 tested, under 10 active. AID 1053135, 2014;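 active = inhibition above the mean over all tested compounds plus 3 SD, which no compound reached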
# IN-LEDGF confirm = inhibitors of HIV-1 IN-LEDGF/p75 DNA integration, confirmation, biochemical, TR-FRET; TR-FRET LEDGF/p75-dependent HIV-1 integration; shares compounds with LEDGF integ inh; hit rate 36% among 2,000; inhibition, % at 3.7 µM; in the data active = inhibition above about 14%
# Hits are given with their value; - = inactive; . = not tested or not shown. Cut-off read from the data, not from the text of the source, unless noted: active = inhibition above about 25%; inactive = the rest.
SMILES,Casp6 inh,TDP2 absorb,LEDGF integ inh,ARFGAP1 inhibitor,ASAP1 inh,ARFGAP1 inh conf,others
CN1CCc2cc3c(c4c2C1Cc1ccccc1-4)OCO3 (centres undefined),84,-,-,-,-,.,CASP1 counter=-
CN1C(=O)C(=Cc2ccccc2Oc2ccc(Cl)c(F)c2)C(=O)N(C)C1=O,.,25,-,-,-,.,TDP2 confirm=-
COC(=O)C1C(c2ccc(I)cc2)CC2CCC1N2C (centres undefined),-,-,-,-,26,.,ASAP1 GAP conf=-
O=C(NCCN1CCC2(CC1)C(=O)NCN2c1ccccc1)c1cccc2c1-c1ccccc1C2=O,-,-,-,-,-,.,
COC(=O)C1C(c2ccc(Cl)cc2)CC2CCC1N2C (centres undefined),-,-,-,-,-,.,
COc1ccc(Oc2c(C)oc3cc(OC(=O)N(C)C)ccc3c2=O)cc1,-,-,-,-,-,.,
COc1cccc(CN2CCCCC2c2cccnc2)c1 (centres undefined),-,-,-,25,-,-,
O=C(CCc1ccccc1)N1Cc2cc(N3CCCCC3)ccc2-n2nncc2C1,-,-,-,25,-,-,
Cc1cc(OCC(=O)NCc2ccncc2)c2c3c(c(=O)oc2c1)CCC3,-,26,-,-,-,.,TDP2 confirm=-
O=[N+]([O-])c1ccccc1CNCCc1c[nH]c2ccccc12,-,25,-,-,-,.,TDP2 confirm=-
COc1ccccc1Oc1c(C)oc2cc(OC(=O)N(C)C)ccc2c1=O,-,-,-,27,-,-,
COc1ccc(CN2CCCCC2c2cccnc2)cc1C (centres undefined),-,-,-,-,-,.,
CC(C)(C)C(=O)N1Cc2cc(-c3cccc(F)c3)ccc2-n2nncc2C1,-,-,-,-,-,.,
NCCc1ccc(O)cc1,-,-,-,29,-,-,
CCOc1ccc(C(C)=O)cc1Cc1c(O)[nH]c(=S)[nH]c1=O,-,-,-,-,-,.,
COCCCn1c(N)c(C(=O)Nc2sc3c(c2C(=O)OC)CCCC3)c2nc3ccccc3nc21,.,35,-,27,29,-,ASAP1 GAP conf=-;TDP2 confirm=-
C/C=C/c1ccc([C@H]2[C@@H](CO)N3CCCCN(C(=O)Cc4cccnc4)C[C@@H]23)cc1,-,.,.,.,.,.,
CN1C(=O)NC(=O)/C(=C/c2ccc([N+](=O)[O-])s2)C1=O,-,25,-,-,-,.,TDP2 confirm=-
CCC(C)NC(=O)c1c(N)n(CCCOC)c2nc3ccccc3nc12 (centres undefined),.,67,39,-,27,.,ASAP1 GAP conf=-;TDP2 confirm=-;IN multimer up=-;TRFRET interf=-;IN-LEDGF confirm=14
CC(Cc1ccc(O)cc1)NCC(O)c1ccc(O)c(O)c1 (centres undefined),73,-,35,-,-,.,CASP1 counter=-;IN multimer up=10;TRFRET interf=-;IN-LEDGF confirm=63
O=C(c1ccc2c(c1)N(Cc1ccc(F)cc1)CCS2)N1CCC2(CC1)OCCO2,-,-,-,-,-,.,
COc1ccc(NC(=O)c2cn(CCC#N)nc2-c2ccccc2)cc1,-,-,-,-,-,.,
CC(=O)C1CCC2C3CCC4CC(O)CCC4(C)C3CCC12C#N (centres undefined),-,-,-,-,-,.,
COc1ccc(OC)c(N2C(=O)NC(=O)/C(=C\c3ccc([N+](=O)[O-])s3)C2=O)c1,-,28,-,-,-,.,TDP2 confirm=-
COc1cccc(C(c2nnnn2-c2ccc3c(c2)OCCO3)N2CCC(n3c(=O)[nH]c4ccccc43)CC2)c1OC (centres undefined),-,-,-,-,-,.,
SMILES,Casp6 inh,TDP2 absorb,LEDGF integ inh,ARFGAP1 inhibitor,ASAP1 inh,ARFGAP1 inh conf,others
O=C(CCc1ccccc1)N1Cc2cc(N3CCOCC3)ccc2-n2nncc2C1,-,-,-,-,-,.,
CCCOc1ccc(C(C)=O)cc1Cc1c(O)[nH]c(=S)[nH]c1=O,-,-,-,26,-,-,
O=C(NC1CCCCC1)[C@@H]1CC=C[C@@H]2CCN(Cc3ccccc3)C(=O)[C@@H]21,.,-,-,-,-,.,
COCCNC(=O)c1ccc(N2CC3CC(C2)c2cccc(=O)n2C3)c([N+](=O)[O-])c1 (centres undefined),-,-,-,35,-,-,
O=C1NC(=O)C(=Cc2ccccc2Oc2ccc(F)cc2)C(=O)N1,-,-,-,-,-,.,
CC1CC(C)CN(C(=O)COC(=O)c2cn(C)c3ccccc23)C1 (centres undefined),-,-,-,42,-,49,
CCC(=NCC1CCCO1)c1c(O)n(-c2ccc(Cl)cc2)c(=O)[nH]c1=O (centres undefined),-,-,-,-,-,.,
CC[N+](C)(CC)CCCCOc1ccc2c(c1)C(=O)c1cc(OCCCC[N+](C)(CC)CC)ccc1-2,-,-,-,26,-,-,
OC(c1ccncc1)(c1ccc(F)cc1)c1ccc(F)cc1,-,-,-,-,-,.,

# Assay outcomes (PubChem)
